The record followed here is ChEMBL document CHEMBL4813970, “Design, synthesis and evaluation of novel dimethylamino chalcone-O-alkylamines derivatives as potential multifunctional agents against Alzheimer's disease” (Eur J Med Chem, 2021).

Molecules are shown by their SMILES. Some results are limits rather than exact numbers.

The nature of test [1]: Antioxidant activity of compound assessed as trolox equivalent antioxidant capacity by ORAC-FL assay. It is filed as functional.
Test [2] deals with T1, Acetylcholinesterase (Rattus norvegicus, UniProt P37136).
T1 sequence (P37136 whole entry): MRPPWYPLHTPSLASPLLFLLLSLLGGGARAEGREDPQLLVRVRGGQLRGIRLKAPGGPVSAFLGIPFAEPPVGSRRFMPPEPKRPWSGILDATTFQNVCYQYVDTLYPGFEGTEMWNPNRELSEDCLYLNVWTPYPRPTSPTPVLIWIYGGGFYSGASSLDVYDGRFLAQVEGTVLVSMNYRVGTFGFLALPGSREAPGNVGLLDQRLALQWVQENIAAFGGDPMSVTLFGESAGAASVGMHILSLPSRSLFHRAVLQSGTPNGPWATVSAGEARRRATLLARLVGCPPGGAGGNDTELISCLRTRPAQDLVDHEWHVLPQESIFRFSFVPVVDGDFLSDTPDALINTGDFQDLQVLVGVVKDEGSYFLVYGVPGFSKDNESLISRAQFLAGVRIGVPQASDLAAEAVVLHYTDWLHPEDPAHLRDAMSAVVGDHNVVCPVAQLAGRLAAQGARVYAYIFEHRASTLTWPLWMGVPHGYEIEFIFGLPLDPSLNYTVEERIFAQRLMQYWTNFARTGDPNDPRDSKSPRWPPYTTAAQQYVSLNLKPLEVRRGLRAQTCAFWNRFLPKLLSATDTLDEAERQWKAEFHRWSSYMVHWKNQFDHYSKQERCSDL
Put plainly: Inhibition of rat cortex homogenate acetylcholinesterase by Ellman's method.

The target of another test is Butyrylcholinesterase (Rattus norvegicus, UniProt Q9JKC1). Description: Inhibition of rat serum BuChE by Ellman's method. (Ellman's reagent forms a yellow product with free thiols.)
In test [3] the target is Acetylcholinesterase (Electrophorus electricus, UniProt O42275). Put plainly: Inhibition of electric eel AChE using acetylthiocholine iodide as substrate by Ellman's method.
Test [4] deals with T2, Amine oxidase [flavin-containing] B (Homo sapiens, UniProt P27338).
T2 sequence (P27338 whole entry): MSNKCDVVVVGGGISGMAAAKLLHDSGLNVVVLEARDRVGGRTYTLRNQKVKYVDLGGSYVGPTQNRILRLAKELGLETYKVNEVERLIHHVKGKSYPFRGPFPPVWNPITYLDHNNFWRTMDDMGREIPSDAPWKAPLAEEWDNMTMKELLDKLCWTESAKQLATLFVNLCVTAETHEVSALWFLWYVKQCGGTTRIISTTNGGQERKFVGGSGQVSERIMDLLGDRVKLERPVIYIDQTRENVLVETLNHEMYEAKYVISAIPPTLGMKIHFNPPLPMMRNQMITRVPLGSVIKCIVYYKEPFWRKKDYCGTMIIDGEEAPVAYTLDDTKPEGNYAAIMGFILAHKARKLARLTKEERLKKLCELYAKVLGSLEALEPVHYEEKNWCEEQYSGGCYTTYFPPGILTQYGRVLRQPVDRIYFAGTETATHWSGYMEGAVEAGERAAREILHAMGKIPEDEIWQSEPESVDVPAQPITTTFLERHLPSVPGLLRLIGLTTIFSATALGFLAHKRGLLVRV
Description: Inhibition of human recombinant MAO-B by multimode plate reader assay.

Test [5] addresses T3, Amine oxidase [flavin-containing] A (Homo sapiens, UniProt P21397).
T3 sequence (P21397 whole entry): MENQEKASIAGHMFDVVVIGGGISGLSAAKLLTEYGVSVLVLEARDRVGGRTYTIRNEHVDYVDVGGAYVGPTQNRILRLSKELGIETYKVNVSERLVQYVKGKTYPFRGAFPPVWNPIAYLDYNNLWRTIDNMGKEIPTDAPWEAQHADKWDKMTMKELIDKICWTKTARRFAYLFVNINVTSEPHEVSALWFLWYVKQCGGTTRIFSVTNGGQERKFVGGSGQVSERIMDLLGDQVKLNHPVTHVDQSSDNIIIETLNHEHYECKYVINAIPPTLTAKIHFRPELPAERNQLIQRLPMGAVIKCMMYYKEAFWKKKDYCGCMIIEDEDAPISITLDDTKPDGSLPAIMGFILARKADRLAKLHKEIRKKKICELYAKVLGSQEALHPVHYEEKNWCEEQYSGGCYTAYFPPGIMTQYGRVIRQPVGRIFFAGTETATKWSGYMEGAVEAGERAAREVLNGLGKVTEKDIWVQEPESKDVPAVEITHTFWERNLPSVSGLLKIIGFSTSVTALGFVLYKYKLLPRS
Put plainly: Inhibition of human recombinant MAO-A by multimode plate reader assay.

The next test is filed under the species Homo sapiens. Put plainly: Selectivity index, ratio of IC50 for recombinant human MAO-A to IC50 for recombinant human MAO-B. The gist of the method: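 Selectivity index taken as IC50(hMAO-A)/IC50(hMAO-B). IC50 values are mean ± SEM from three experiments.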
The target of test [6] is Amyloid-beta precursor protein (Homo sapiens, UniProt P05067). Description: Inhibition of self-induced amyloid beta (1 to 42) (unknown origin) aggregation at 25 uM by T-fluorescence assay relative to control. Put shortly: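 Self-induced Aβ1-42 aggregation measured by ThT fluorescence, excitation 446 nm and emission 490 nm. Compound and Aβ1-42 each at 25 μM. Run in triplicate. Values are mean of three independent experiments.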
Amyloid-beta precursor protein, sequence (P05067 whole entry): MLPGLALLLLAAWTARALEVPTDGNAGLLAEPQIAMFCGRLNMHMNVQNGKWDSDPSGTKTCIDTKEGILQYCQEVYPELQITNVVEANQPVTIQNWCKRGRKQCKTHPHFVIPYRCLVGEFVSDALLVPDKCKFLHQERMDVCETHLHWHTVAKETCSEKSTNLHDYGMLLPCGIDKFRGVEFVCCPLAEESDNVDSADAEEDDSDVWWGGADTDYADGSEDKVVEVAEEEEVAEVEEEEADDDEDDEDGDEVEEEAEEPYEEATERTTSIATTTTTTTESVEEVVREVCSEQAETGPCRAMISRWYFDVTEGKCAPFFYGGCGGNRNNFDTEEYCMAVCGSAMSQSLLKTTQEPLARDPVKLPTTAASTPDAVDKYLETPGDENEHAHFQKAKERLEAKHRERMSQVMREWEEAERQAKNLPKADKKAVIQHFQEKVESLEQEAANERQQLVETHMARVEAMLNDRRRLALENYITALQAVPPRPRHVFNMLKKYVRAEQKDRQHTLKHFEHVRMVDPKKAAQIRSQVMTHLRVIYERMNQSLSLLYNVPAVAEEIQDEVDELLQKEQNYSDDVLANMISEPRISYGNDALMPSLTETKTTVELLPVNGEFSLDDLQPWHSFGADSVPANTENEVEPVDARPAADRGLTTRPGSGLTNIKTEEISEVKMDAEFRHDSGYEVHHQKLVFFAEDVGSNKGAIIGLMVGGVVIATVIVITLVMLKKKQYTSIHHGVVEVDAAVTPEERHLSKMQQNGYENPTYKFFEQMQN

Acetylcholinesterase (Electrophorus electricus, UniProt O42275), sequence (O42275 whole entry): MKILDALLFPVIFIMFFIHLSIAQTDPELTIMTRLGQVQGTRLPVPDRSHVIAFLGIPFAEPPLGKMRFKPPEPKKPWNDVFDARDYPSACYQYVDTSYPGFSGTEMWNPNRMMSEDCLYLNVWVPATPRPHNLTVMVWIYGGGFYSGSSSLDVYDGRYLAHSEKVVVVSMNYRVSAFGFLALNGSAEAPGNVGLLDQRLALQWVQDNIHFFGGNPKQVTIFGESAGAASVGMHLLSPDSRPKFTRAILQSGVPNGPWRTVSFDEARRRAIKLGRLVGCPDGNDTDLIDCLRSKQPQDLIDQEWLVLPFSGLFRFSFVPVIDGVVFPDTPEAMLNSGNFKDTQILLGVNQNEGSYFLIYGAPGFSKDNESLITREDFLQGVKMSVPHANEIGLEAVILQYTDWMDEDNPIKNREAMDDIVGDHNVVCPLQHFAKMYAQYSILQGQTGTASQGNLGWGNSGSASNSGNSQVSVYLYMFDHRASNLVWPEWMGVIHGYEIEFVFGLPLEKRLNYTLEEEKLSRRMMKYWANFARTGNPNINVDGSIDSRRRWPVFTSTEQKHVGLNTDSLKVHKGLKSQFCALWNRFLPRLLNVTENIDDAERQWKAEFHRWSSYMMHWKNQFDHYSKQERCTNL
Butyrylcholinesterase, sequence (Q9JKC1 whole entry): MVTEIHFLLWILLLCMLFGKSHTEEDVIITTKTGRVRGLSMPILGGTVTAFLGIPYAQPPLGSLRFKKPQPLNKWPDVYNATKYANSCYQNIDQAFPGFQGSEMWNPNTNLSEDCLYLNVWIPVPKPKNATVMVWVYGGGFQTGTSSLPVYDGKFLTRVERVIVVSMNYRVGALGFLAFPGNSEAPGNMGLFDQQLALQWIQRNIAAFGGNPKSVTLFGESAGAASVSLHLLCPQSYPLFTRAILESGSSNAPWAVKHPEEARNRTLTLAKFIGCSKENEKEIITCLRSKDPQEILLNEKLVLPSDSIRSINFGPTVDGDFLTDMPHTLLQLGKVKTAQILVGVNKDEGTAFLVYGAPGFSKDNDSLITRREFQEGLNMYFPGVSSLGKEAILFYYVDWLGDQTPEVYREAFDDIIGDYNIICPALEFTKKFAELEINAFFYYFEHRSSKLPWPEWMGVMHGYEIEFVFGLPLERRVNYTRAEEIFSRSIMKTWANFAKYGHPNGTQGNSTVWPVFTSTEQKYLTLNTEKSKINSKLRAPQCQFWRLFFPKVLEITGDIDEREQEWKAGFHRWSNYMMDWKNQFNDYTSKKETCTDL

For the compound `CN(C)c1ccc(/C=C/C(=O)c2ccc(N(C)C)cc2O)cc1`, the Activity in test [1] was determined as 1.7. Also, the IC50 (usually the concentration needed to halve the response being measured) is more than 500 µM against Acetylcholinesterase [2]; more than 500 µM against Butyrylcholinesterase; more than 500 µM against Acetylcholinesterase [3]; 12.1 µM in test [4]; 47.9 µM in test [5]. Moreover, the Selectivity Index in the test filed under Homo sapiens came to 4. Also, the inhibition (in general, how much of the control response was suppressed) in test [6] was determined as 64.3%.
As for `COc1ccc(C(=O)/C=C/c2ccc(N(C)C)cc2)c(O)c1`, the Activity in test [1] is 1.2. Moreover, the IC50 at Acetylcholinesterase [2] is more than 500 µM; at Butyrylcholinesterase, more than 500 µM; against Acetylcholinesterase [3], more than 500 µM; in test [4] it was 0.21 µM; in test [5], 7.62 µM. Moreover, in the test listed under Homo sapiens, the Selectivity Index came to 36.3. Further, the inhibition in test [6] was determined as 59.7%.
As to `CCN(CCCCOc1ccc(/C=C/C(=O)c2ccc(N(C)C)cc2O)cc1)Cc1ccccc1OC`, the Activity in test [1] is 1.6. The IC50 at Acetylcholinesterase [2] is 0.71 µM; on Butyrylcholinesterase, more than 500 µM; against Acetylcholinesterase [3], 1.63 µM; in test [4] it was 4.6 µM; in test [5] it was 9.2 µM. In addition, the Selectivity Index in the test filed under Homo sapiens was 2. In test [6], this compound registered an inhibition of 70.1%.
As to `COc1ccc(/C=C/C(=O)c2ccc(N(C)C)cc2O)cc1`, the Activity in test [1] is 1.5. Also, the IC50 at Acetylcholinesterase [2] was more than 500 µM; at Butyrylcholinesterase it was more than 500 µM; against Acetylcholinesterase [3] it was more than 500 µM; in test [4], 13.3 µM; in test [5], 42.5 µM. In the test listed under Homo sapiens, the Selectivity Index came to 3.2. The inhibition in test [6] came to 36.1%.
On to `CCN(CCCOc1ccc(C(=O)/C=C/c2ccccc2)c(O)c1)Cc1ccccc1N(C)C`, for which, in test [1], the Activity worked out at 1.3. The IC50 on Acetylcholinesterase [2] is 0.31 µM; on Butyrylcholinesterase it was more than 500 µM; at Acetylcholinesterase [3], 2 µM; in test [4], 0.8 µM; in test [5] it was 67.8 µM. Also, the Selectivity Index in the test listed under Homo sapiens came to 84.4. Also, the inhibition in test [6] was 23%.
On to `CCN(CC)CCCOc1ccc(C(=O)/C=C/c2ccc(N(C)C)cc2)c(O)c1`, for which, in test [1], the Activity came out at 1.2. The IC50 on Acetylcholinesterase [2] is 2.25 µM; at Butyrylcholinesterase it was more than 500 µM; on Acetylcholinesterase [3], 1.35 µM; in test [4] it was 4.1 µM; in test [5] it was 47.1 µM. The Selectivity Index in the test listed under Homo sapiens was found to be 11.5. Also, in test [6], the inhibition stood at 64.1%.
